In ChEMBL document CHEMBL1143851, “Antimicrobial susceptibilities of Peptostreptococcus anaerobius and the newly described Peptostreptococcus stomatis isolated from various human sources” (2007):
Values after ≈ are worked out from the molar mass of the structure shown.

Experiments:
[1] = tested on: Peptostreptococcus anaerobius; test: Antibacterial activity against Peptostreptococcus anaerobius; format: functional
Procedure, shortened: (§1)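 Clinical isolates (1985–2005) revived from −70°C stocks and subcultured on brucella blood agar. Etest MICs: 48-h anaerobic growth on prereduced brucella and fastidious anaerobe agars (5% defibrinated sheep blood, hemin, vitamin K1) suspended in 0.9% NaCl to 1–2 McFarland, spread on fresh plates of both media; incubated anaerobically at 37°C for 48 h (72 h for slow growers).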

[2] = tested on: Peptostreptococcus stomatis; test: Antibacterial activity against Peptostreptococcus stomatis; format: functional; procedure, shortened: as §1

Structure (SMILES)	MIC50 [1] [µg/mL]	MIC90 [1] [µg/mL]	MIC50 [2] [µg/mL]	MIC90 [2] [µg/mL]
CC1(C)S[C@@H]2[C@H](NC(=O)[C@H](N)c3ccc(O)cc3)C(=O)N2[C@H]1C(=O)O [AMOXICILLIN]	0.125 (≈ 0.342 µM)	0.38 (≈ 1.04 µM)	< 0.016	0.094 (≈ 0.257 µM)
CC[C@H]1OC(=O)[C@H](C)[C@@H](O[C@H]2C[C@@](C)(OC)[C@@H](O)[C@H](C)O2)[C@H](C)[C@@H](O[C@@H]2O[C@H](C)C[C@H](N(C)C)[C@H]2O)[C@](C)(O)C[C@@H](C)CN(C)[C@H](C)[C@@H](O)[C@]1(C)O [AZITHROMYCIN]	0.5 (≈ 0.668 µM)	1 (≈ 1.34 µM)	0.19 (≈ 0.254 µM)	0.75 (≈ 1 µM)
CO[C@@]1(NC(=O)Cc2cccs2)C(=O)N2C(C(=O)O)=C(COC(N)=O)CS[C@@H]21 [CEFOXITIN]	0.38 (≈ 0.889 µM)	0.75 (≈ 1.75 µM)	0.064 (≈ 0.15 µM)	0.38 (≈ 0.889 µM)
CCC[C@@H]1C[C@@H](C(=O)N[C@@H]([C@H]2O[C@H](SC)[C@H](O)[C@@H](O)[C@H]2O)[C@H](C)Cl)N(C)C1 [CLINDAMYCIN]	0.19 (≈ 0.447 µM)	0.75 (≈ 1.76 µM)	< 0.016	0.016 (≈ 0.0376 µM)
C[C@@H](O)[C@H]1C(=O)N2C(C(=O)O)=C(S[C@@H]3CN[C@H](C(=O)Nc4cccc(C(=O)O)c4)C3)[C@H](C)[C@H]12 [ERTAPENEM]	0.25 (≈ 0.526 µM)	0.38 (≈ 0.799 µM)	0.047 (≈ 0.0988 µM)	0.19 (≈ 0.4 µM)
Cc1ncc([N+](=O)[O-])n1CCO [METRONIDAZOLE]	0.094 (≈ 0.549 µM)	0.19 (≈ 1.11 µM)	< 0.016	0.047 (≈ 0.275 µM)
COc1c(N2C[C@@H]3CCCN[C@@H]3C2)c(F)cc2c(=O)c(C(=O)O)cn(C3CC3)c12 [MOXIFLOXACIN]	0.125 (≈ 0.311 µM)	0.125 (≈ 0.311 µM)	0.094 (≈ 0.234 µM)	0.125 (≈ 0.311 µM)
